This note sets out measurements from PMC12265513 (bioRxiv, 2025).

In assay [1] the target is GST-fused construct of the NEDD9-SH3 domain (Homo sapiens, UniProt Q14511). Kind of assay: Fluorescence polarization, direct binding of FITC-labeled pep01 probe.
In assay [2] the test system is HPAECs. Nature of the assay: Anti-collagen III immunofluorescence in HPAECs. It is filed as cell-based, human. As to conditions: 24 hr, n=3. The essentials:
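HPAECs grown on glass chamber slides were exposed to test compound for 24 hr. They were then fixed in 4% formalin in PBS and blocked with 10% goat albumin in PBS for 1 hr at room temperature. Primary antibody (1:100) was applied overnight at 4°C. Collagen III deposition and NEDD9-positive cells were scored by immunofluorescence.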

The subject of assay [3] is NEDD9. Nature of the assay: NEDD9 immunoblot in HPAECs. It is filed as cell-based, human. As to conditions: 50-200 μM for 30-120 min, basal conditions, vs vehicle, n=3. The essentials:
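Confluent HPAECs in EBM-2 medium received test compound from a 10 mM DMSO stock, with DMSO as vehicle, for 30, 60 or 120 min. Lysates were immunoblotted with anti-NEDD9 (1:1000) overnight at 4°C, then peroxidase secondary and ECL detection.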

For assay [4], the system named is NEDD9-SMAD3 complex. Kind of assay: NEDD9-SMAD3 complex formation. It is filed as cell-based, human. The note with it: H2O2 (500 μM) for 20 min, n=3. The essentials: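 HPAECs were treated with 500 μM H2O2 for 20 min with or without test compound. The complex was measured two ways. One was anti-NEDD9 immunoprecipitation followed by anti-SMAD3 immunoblot. The other was proximity ligation with mouse anti-NEDD9 and rabbit anti-SMAD3, normalised to total NEDD9 expression. n=3.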

In assay [5] the test system is BRAF-RBD. Nature of the assay: Intact MS counter screen. Format: binding. The note with it: deconvoluted MS. The essentials:
(§1)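 Dual screen: NEDD9-SH3 (1-64) and BRAF-RBD, each at 1 μM, were mixed in one reaction with 100 μM covalent fragment. Controls were 100 μM iodoacetamide or 1% DMSO. Buffer was 50 mM HEPES pH 7.4, 100 mM NaCl, 4 h at 21°C. Reactions were quenched to 0.2% formic acid and read by RapidFire QTOF MS. Hits formed a single adduct on NEDD9-SH3 at least two-fold greater than on BRAF-RBD.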

The subject of assay [6] is NEDD9-SH3 (1-64). Nature of the assay: Intact protein mass spectrometry, covalent modification of the SH3 domain. Format: binding. As to conditions: intact MS and 2-D NMR. An outline of the steps: as §1

Peptide text beside a SMILES is read from it. * marks the point of attachment. FITC = O=C1OC2(c3ccc(O)cc3Oc3cc(O)ccc32)c2ccc(NC(=S)*)cc21; Ahx = NCCCCCC(=O)O

With `C[C@H](NC(=O)[C@H](CCC(=O)O)NC(=O)[C@H](CC(=O)O)NC(=O)CCCCCNC(=S)Nc1ccc2c(c1)C(=O)OC21c2ccc(O)cc2Oc2cc(O)ccc21)C(=O)N1CCC[C@H]1C(=O)N1CCC[C@H]1C(=O)N[C@@H](CCCCN)C(=O)N1CCC[C@H]1C(=O)N[C@@H](CO)C(=O)N[C@@H](CCCNC(=N)N)C(=O)N1CCC[C@H]1C(=O)NCC(=O)N[C@@H](Cc1ccc(O)cc1)C(=O)N1CCC[C@H]1C(=O)N[C@@H](CO)C(N)=O` [FITCylated pep01] ({FITC-Ahx}-DEAPPKPSRPGYPS-NH2), the affinity in assay [1], expressed as Kd, was 4 µM.

Take `C=CC(=O)Nc1cc(C(F)(F)F)cc(C(F)(F)F)c1` [Fragment 1, N-[3,5-Bis(trifluoromethyl)phenyl] acrylamide]: the “fibrosis in cellulo by anti-collagen III immunofluorescence” value in assay [2] is on record as “decreased fibrosis”. In assay [3], the “NEDD9 protein quantity by immunoblot” value was “decreased NEDD9 protein quantity”. Also, in assay [4], the NEDD9-SMAD3 complex formation result is recorded as “restored NEDD9-SMAD3 complex formation”.

For `C[C@@H]1CCN(C(=O)CCl)[C@@H](C(N)=O)C1` [Fragment 2, (2R,4R)-1-(2-chloroacetyl)-4-methylpiperridine-2-carboxamide], the BRAF-RBD modification result in assay [5] is recorded as “did not show BRAF-RBD modification”. Further, the “adduct formation to NEDD9-SH3” value in assay [6] was “dose- and time-dependent increase in adduct formation”.
